Holding throughout (assay type): functional
In assay [1] the test system is Mythimna separata. As to the kind of experiment: In vivo insecticidal activity against pre-third-instar larval stage of Mythimna separata (Oriental armyworm) in corn leaves assessed as corrected mortality rate at 1 mg/ml treated for 3 secs before larval infestation measured after 24 days by leaf-dipping method. To be noted: 576 h. The procedure, abridged: (§1)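 Leaf-dip assay: fresh corn leaves dipped 3 s in 1 mg/mL compound in acetone, then air-dried; acetone-only leaves served as control. Groups of 10 pre-third-instar larvae per dish fed treated leaves, replaced when consumed. After 48 h all dishes switched to untreated fresh leaves until adult emergence. Held at 25 ± 2 °C, RH 65–80%, 12 h/12 h light/dark. Corrected mortality scored.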

In assay [2] the test system is Mythimna separata. As to the kind of experiment: In vivo insecticidal activity against pre-third-instar larval stage of Mythimna separata (Oriental armyworm) in corn leaves assessed as corrected mortality rate at 1 mg/ml treated for 3 secs before larval infestation measured after 36 days by leaf-dipping method. To be noted: 864 h. The procedure, abridged:
as §1

The test system of assay [3] is Mythimna separata. As to the kind of experiment: In vivo insecticidal activity against pre-third-instar larval stage of Mythimna separata (Oriental armyworm) in corn leaves assessed as corrected mortality rate at 1 mg/ml treated for 3 secs before larval infestation measured after 12 days by leaf-dipping method. The following applies: 288 h. The procedure, abridged:
as §1

Consider `COc1cc([C@@H]2c3cc4c(cc3C[C@H]3COC(=O)[C@@H]32)OCO4)cc(OC)c1OC(=O)c1ccccc1Cl`, for which the results for the mortality at 1000 µg/mL in the assay on Mythimna separata [1], with Mythimna separata [2] and in the assay on Mythimna separata [3] were 25%, 37% and 17.8%, respectively.
Take `COc1cc([C@@H]2c3cc4c(cc3C[C@H]3COC(=O)[C@@H]32)OCO4)cc(OC)c1OC(=O)Cc1cccc2ccccc12`: the mortality at 1000 µg/mL with Mythimna separata [1] was 17.8%; in the assay on Mythimna separata [2], 37%; with Mythimna separata [3], 7.1%.
The corresponding values for `COc1cc([C@@H]2c3cc4c(cc3C[C@H]3COC(=O)[C@@H]32)OCO4)cc(OC)c1OC(=O)c1cccc([N+](=O)[O-])c1` are 14.2%, 51.8% and 3.5%.
Regarding `COc1cc([C@@H]2c3cc4c(cc3C[C@H]3COC(=O)[C@@H]32)OCO4)cc(OC)c1OC(=O)c1ccc([N+](=O)[O-])cc1`, the results for the mortality at 1000 µg/mL in the assay on Mythimna separata [1], in the assay with Mythimna separata [2] and in the assay with Mythimna separata [3] were 17.8%, 40.7% and 7.1%, respectively.
The corresponding values for `COc1cc([C@@H]2c3cc4c(cc3C[C@H]3COC(=O)[C@@H]32)OCO4)cc(OC)c1OC(=O)c1cc([N+](=O)[O-])cc([N+](=O)[O-])c1` are 25%, 22.2% and 14.2%.
Taken in the same sequence, the figures for `COc1cc([C@@H]2c3cc4c(cc3C[C@H]3COC(=O)[C@@H]32)OCO4)cc(OC)c1OC(=O)/C=C/c1ccccc1` were 17.8%, 48.1% and 10.7%.
Take `COc1cc([C@@H]2c3cc4c(cc3C[C@H]3COC(=O)[C@@H]32)OCO4)cc(OC)c1OC(=O)c1cccnc1`: the mortality at 1000 µg/mL was found to be 10.7% in the assay with Mythimna separata [1], 62.9% with Mythimna separata [2] and 3.5% with Mythimna separata [3].
With `COc1cc([C@@H]2c3cc4c(cc3C[C@H]3COC(=O)[C@@H]32)OCO4)cc(OC)c1OC(=O)CCCc1c[nH]c2ccccc12`, the results for the mortality at 1000 µg/mL with Mythimna separata [1], with Mythimna separata [2] and in the assay on Mythimna separata [3] were 14.2%, 40.7% and 10.7%, respectively.
As for `COc1cc([C@@H]2c3cc4c(cc3C[C@H]3COC(=O)[C@@H]32)OCO4)cc(OC)c1OC(=O)c1ccncc1`, the mortality at 1000 µg/mL came to 21.4% in the assay on Mythimna separata [1], 59.2% with Mythimna separata [2] and 14.2% with Mythimna separata [3].
As for `COc1ccc(C(=O)Oc2c(OC)cc([C@@H]3c4cc5c(cc4C[C@H]4COC(=O)[C@@H]43)OCO5)cc2OC)cc1`, the mortality at 1000 µg/mL in the assay with Mythimna separata [1] came to 21.4%; in the assay on Mythimna separata [2], 25.9%; in the assay on Mythimna separata [3], 3.5%.
`COc1cc([C@@H]2c3cc4c(cc3C[C@H]3COC(=O)[C@@H]32)OCO4)cc(OC)c1OC(=O)c1ccc(Cl)cc1`: the values for the mortality at 1000 µg/mL in the assay with Mythimna separata [1], in the assay on Mythimna separata [2] and in the assay on Mythimna separata [3] were 14.2%, 29.6% and 0%, respectively.
As to `COc1cc([C@@H]2c3cc4c(cc3C[C@H]3COC(=O)[C@@H]32)OCO4)cc(OC)c1OC(=O)Cc1ccccc1`, the mortality at 1000 µg/mL with Mythimna separata [1] amounted to 25%; with Mythimna separata [2] it was 29.6%; with Mythimna separata [3], 10.7%.
In the case of `COc1cc([C@@H]2c3cc4c(cc3C[C@H]3COC(=O)[C@@H]32)OCO4)cc(OC)c1OC(=O)c1ccccc1`, the mortality at 1000 µg/mL is 42.8% in the assay on Mythimna separata [1], 48.1% in the assay with Mythimna separata [2] and 28.5% with Mythimna separata [3].
Taken in the same sequence, the figures for `COc1cc([C@@H]2c3cc4c(cc3C[C@H]3COC(=O)[C@@H]32)OCO4)cc(OC)c1OC(=O)c1ccc(C)cc1` were 17.8%, 33.3% and 7.1%.
Regarding `COc1cc([C@@H]2c3cc4c(cc3C[C@H]3COC(=O)[C@@H]32)OCO4)cc(OC)c1OC(=O)c1cccc(C)c1`, the mortality at 1000 µg/mL was determined as 25% in the assay on Mythimna separata [1], 40.7% in the assay on Mythimna separata [2] and 17.8% with Mythimna separata [3].
Regarding `CC(=O)O[C@@H]1C[C@H](O)[C@@]23CO[C@@H](O)[C@]1(C)[C@@H]2C[C@@H](O)[C@]1(C)[C@@H]3C(=O)[C@H](OC(C)=O)[C@@]2(C)[C@H](c3ccoc3)C[C@H]3O[C@]321` [TOOSENDANIN], the mortality at 1000 µg/mL is 35.7% in the assay with Mythimna separata [1], 40.7% in the assay with Mythimna separata [2] and 21.4% in the assay on Mythimna separata [3].
